# From PubChem
# A selection: hits, their analogues and other compounds. The true share with any hit is near 0.99%.
# DDE Tn7 FP inh: inhibitors of Tn7 peptide binding to human fibrin DD(E); FP displacement of FITC-Tn7 peptide from fibrin DD(E); 0% = median of compound wells per plate; inhibition, % at 8.3 µM; P02675; 370,000 tested, 0.13% active;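 active = inhibition above the mean of compounds falling within the control limits plus 3 SD of them, cut at about 14% in these data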;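 also: 0% = plate median of compound wells and 100% = 10 µM Aha-Tn7 peptide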
#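 System: human fibrin DD(E); quantity: Fibrin-DD(E) at 2 µM final; also added: fluorescent Tn7 probe at 0.1 µM; compound dosing: single nominal test concentration of 8.3 µM per compound; schedule: 10 min preincubation, 3 h with tracer, room temperature; detection: fluorescence polarization of the labelled Tn7 tracer; repeats: one replicate per compound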
# ABCB1 block: inhibitors of human ABCB1 transporter, ABCG2 counter-screen. 190,000 tested, 0.067% active. AID 1326. CCRF-Adr cells, JC-1 efflux, flow cytometry. P08183. inhibition, % at 6.6 µM; in the data active = inhibition above about 40%;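 also: 0% = vehicle and 100% = reference inhibitor; higher value means more JC-1 retained so stronger ABCB1 efflux block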
# Insulin prom up: MIN6 insulin promoter up-regulation | MIN6 insulin promoter-GFP reporter, high-content imaging; hits give high values | z-score at 5 µM | 190,000 tested, 0.3% active | AID 1625;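 active = z-score above 3 at 5 µM with at least 500 cells counted in the well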
# Tn6 DDE FP: DD(E)-Tn6 binding inhibition, primary FP screen; Fibrin DD(E) TRITC-Tn6 fluorescence polarization displacement; 370,000 tested, 0.21% active; inhibition, % at 8.3 µM; AID 720509; P02675;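 active = inhibition above a per-campaign cutoff: mean of compounds within control limits plus 3 SD, cut at about 15% in these data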;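 also: 0% = median of all compound wells on the plate and 100% = blocking peptide control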
# ABCG2 inh: blocks JC-1 efflux by human ABCG2 transporter; IgMXP3 cells, flow cytometry; inhibition, % at 6.6 µM; 190,000 tested, 0.1% active; AID 1325;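 active = inhibition above 80%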;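 also: 0% = DMSO and 100% = nicardipine control wells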
#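 material = IgMXP3 (ABCG2) plus far-red-tagged CCRF-Adr (ABCB1) cells | amount = 3 million cells/mL, equal mix of both lines | also added = JC-1 transporter substrate | dosing = one concentration, 6.6 µM final | schedule = 10 min at 25 °C | measured by = flow cytometric JC-1 green MFI at 530 nm | read-out basis = percent efflux inhibition, scaled nicardipine 100% to DMSO 0%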
# GRK2 inh: blocks RNA aptamer binding to human GRK2; P25098; bead flow cytometry, FAM-aptamer displacement from GRK2; inhibition of aptamer binding, % at 10 µM; 330,000 tested, 0.59% active; AID 488847;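 active = inhibition of aptamer binding above 40%, roughly 3 SD of noise, on plates passing a quality check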;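 also: median bead fluorescence of bound FAM aptamer so fluorescent compounds give negative values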
# Target sequence (P25098 whole entry, looked up): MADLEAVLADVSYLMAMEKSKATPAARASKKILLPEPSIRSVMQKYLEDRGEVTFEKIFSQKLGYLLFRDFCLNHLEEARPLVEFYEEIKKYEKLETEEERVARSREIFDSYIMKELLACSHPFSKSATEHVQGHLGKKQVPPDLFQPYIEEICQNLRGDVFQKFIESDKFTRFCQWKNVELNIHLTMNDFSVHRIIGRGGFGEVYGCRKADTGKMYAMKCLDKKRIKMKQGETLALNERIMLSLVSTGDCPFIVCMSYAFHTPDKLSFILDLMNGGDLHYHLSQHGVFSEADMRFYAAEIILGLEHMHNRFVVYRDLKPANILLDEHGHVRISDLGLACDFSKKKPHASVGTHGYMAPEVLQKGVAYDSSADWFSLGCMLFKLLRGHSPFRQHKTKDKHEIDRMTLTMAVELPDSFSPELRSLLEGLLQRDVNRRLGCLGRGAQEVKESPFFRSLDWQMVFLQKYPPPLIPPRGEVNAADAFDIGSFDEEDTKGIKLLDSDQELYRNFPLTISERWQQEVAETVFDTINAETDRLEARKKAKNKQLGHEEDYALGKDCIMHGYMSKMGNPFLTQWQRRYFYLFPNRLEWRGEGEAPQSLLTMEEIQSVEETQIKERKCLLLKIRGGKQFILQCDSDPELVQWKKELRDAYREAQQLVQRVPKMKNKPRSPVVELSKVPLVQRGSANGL
# GRK2 inh confirm: human GRK2 inhibition confirmation, cherry pick 1; shares compounds with GRK2 inh; bead-bound GRK2, FAM-aptamer displacement, flow cytometry; aptamer displacement, % at 10 µM; 2,000 tested, 4% active; AID 504451;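 active = aptamer displacement above 40%, near three times the noise of non-fluorescent compounds, on plates passing quality checks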;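 also: negative values mostly reflect intrinsic compound fluorescence rather than true enhancement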
# Aptamer quench SP: aptamer fluorescence quenching in GRK2 counter-screen. AID 504580. fluorescence response (% of DMSO), % at 10 µM. shares compounds with GRK2 inh. Carboxyfluorescein RNA aptamer on beads, flow cytometry quenching; hits give low values. 2,000 tested, under 10 active;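 active = compounds that quench the bead-bound fluorescent RNA probe, cutting fluorescence to under half of the solvent control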;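 also: counterscreen run without GRK2 so only probe quenching by compound is measured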
# GRK2 confirm 2: human GRK2 inhibition confirmation, cherry pick 2. inhibition of aptamer binding, % at 10 µM. shares compounds with GRK2 inh. bead-bound GRK2, FAM-aptamer displacement, flow cytometry. 360 tested, under 10 active;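 active = inhibition of aptamer binding above 40%, about triple the noise seen with nonglowing compounds, on plates passing quality control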;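 also: negative values mostly come from compounds that fluoresce themselves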
# FAM quench SP: counter-screen for GRK2 binding hits: quenchers of fluorescent RNA aptamer | carboxyfluorescein RNA aptamer beads, flow cytometry quenching; hits give low values | fluorescence response vs DMSO, % at 10 µM | 360 tested, under 10 active | shares compounds with GRK2 inh;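 active = response vs DMSO under 50%, meaning signal dropped by over half, treated as fluorescence quencher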;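 also: labelled aptamer on streptavidin beads without GRK2 as a quench counter-screen; 100% = bead fluorescence of DMSO wells and lower means quenching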
# * hit, by the source's call; nt = no result given.
SMILES,DDE Tn7 FP inh,ABCB1 block,Insulin prom up,Tn6 DDE FP,ABCG2 inh,GRK2 inh,GRK2 inh confirm,Aptamer quench SP,others
COC(=O)[C@@]12CCCCC=C1N(CCc1ccc(Cl)cc1)C(=O)[C@H]2CC(=O)NCc1cccc(C(F)(F)F)c1,-3,nt,nt,0,nt,nt,nt,nt,
CCOc1ccc(-n2c(SCC(=O)Nc3cccc4ccccc34)nnc2-c2ccncc2)cc1,-6,nt,nt,10,nt,nt,nt,nt,
CCCCNC(=O)CNC(=O)c1nn(-c2ccc(OC)cc2)c(=O)c2ccccc12,-2,nt,nt,7,nt,26,2,94,
O=C(Nc1cccc2ccccc12)OC[C@@H]1CSCCS(=O)(=O)N1,-10,nt,nt,3,nt,nt,nt,nt,
CNC(=O)COC(=O)c1ccc([N+](=O)[O-])cc1Cl,-4,0,0.51,2,0,2,nt,nt,
O=C(CSc1oc(-c2cccs2)nc1S(=O)(=O)c1ccc(F)cc1)NCC1CCCO1 (centres undefined),2,1,-0.09,2,3,42*,2,102,
Nc1ccc2nc(-c3ccc(-c4nc5ccc(N)cc5[nH]4)cc3)[nH]c2c1,5,nt,nt,-47,nt,85*,-24,101,
Cn1c(=O)cc(OCCCC(=O)Nc2cc(-c3cn[nH]c3)ccn2)c2ccccc21,-1,nt,nt,4,nt,nt,nt,nt,
Cc1cccc(-n2c(N)c(C(=O)NCCN3CCOCC3)c3nc4ccccc4nc32)c1,0,0,-1.2,-1,-1,100*,1,95,
Cc1ccc(CN2CCCCC(NC(=O)Nc3ccccc3)C2=O)cc1 (centres undefined),12,nt,nt,-3,nt,nt,nt,nt,
CCOC(=O)[C@]12CCCC=C1N(CCC1=CCCCC1)C(=O)[C@H](CC(=O)NCc1cccs1)C2,-6,nt,nt,-1,nt,nt,nt,nt,
CCCCNC(=O)c1ccccc1SCC(=O)NC1CCCCCCC1,8,nt,nt,-2,nt,61*,-18,96,
COC(=S)Nc1cccc(C(F)(F)F)c1,-1,nt,-0.69,2,nt,1,nt,nt,
Cc1ccc(-n2ncc(C(=O)O)c2C2CCN(C(=O)OC(C)(C)C)CC2)cc1,-5,2,-0.43,-1,3,43*,-4,102,
O=C1c2nccnc2C(=O)N1c1ccc(C(F)(F)F)cc1,2,1,-0.14,5,2,57*,-2,102,
Cc1ccccc1N=Cc1c(O)n(-c2nccs2)c(=O)c2ccccc12,-7,-6,0.24,-2,-27,4,nt,nt,
N/C(=N\OC(=O)C1CCCCC1)c1ccccn1,-4,0,0.46,0,8,83*,-5,101,
O=C(CCC1CCCN(C(=O)CCN2CCCCC2=O)C1)NCc1ccccc1F (centres undefined),-3,0,nt,0,2,17,-5,101,
c1ccc(-c2nnc3n2N=C(c2ccc4ccccc4c2)CS3)nc1,3,nt,nt,2,nt,nt,nt,nt,
COCCCNc1nc2c(c(=O)[nH]c(=O)n2C)n1CC(O)COc1ccccc1 (centres undefined),-5,-1,0.36,-1,-3,0,nt,nt,
O=S(=O)(c1ccccc1)N1CCN(c2cc(-c3ccccc3)nc3ncnn23)CC1,5,4,-0.87,0,2,0,nt,nt,
O=C(N/N=C\c1cc([N+](=O)[O-])ccc1N1CCOCC1)c1ccccn1,4,2,-0.18,4,7,89*,10,101,
CCCCNC(=O)CCC(=O)Nc1ccc2nc(N3CCOCC3)cc(C)c2c1,5,0,-1.1,-5,8,5,nt,nt,
Cc1cc(Cl)ccc1N(CC(=O)NCc1ccc2c(c1)OCO2)S(C)(=O)=O,5,1,0.36,-7,1,100*,3,99,
COc1ccc(CNC(=O)C2CCCN(S(=O)(=O)c3c(C)noc3/C=C/N(C)C)C2)cc1 (centres undefined),-1,nt,nt,-6,nt,5,3,99,
SMILES,DDE Tn7 FP inh,ABCB1 block,Insulin prom up,Tn6 DDE FP,ABCG2 inh,GRK2 inh,GRK2 inh confirm,Aptamer quench SP,others
Cc1nn(C)c(C(=O)N2CCc3ccccc32)c1Br,-1,1,0.53,-2,9,41*,nt,nt,GRK2 confirm 2=-3;FAM quench SP=99
O=C(Nc1cccc(NC(=O)c2ccc(-c3ccc(Br)cc3)o2)c1)c1ccccc1,2,0,0.08,1,-1,90*,-1,93,
Cc1noc(/C=C/N(C)C)c1S(=O)(=O)N1CCCC(C(=O)NCc2ccccc2Cl)C1 (centres undefined),-3,2,0.3,7,5,3,1,98,
CN(CCC#N)C(=O)COC(=O)c1c2c(nc3ccccc13)/C(=C\c1ccco1)CC2,-5,nt,nt,1,nt,nt,nt,nt,
COc1cc(/C=C/C(=O)Nc2ccc3nc4n(c(=O)c3c2)CCCC4)cc(OC)c1OC,2,-1,nt,-10,-3,92*,1,99,
CC(C)CCNC(=O)C1COC(O)(C(Cc2ccccc2)NC(=O)[C@@H](NC(=O)OCc2ccccc2)C(C)C)CN1 (some centres undefined),-2,nt,nt,6,nt,nt,nt,nt,
Cc1ccc(C)c(S(=O)(=O)NCc2ccc(C(=O)N3CCCCC3C)cc2)c1 (centres undefined),-2,0,-1.1,-5,0,52*,2,93,
CCOc1ccc(Oc2c(Cl)c(Br)nn(Cc3cccc4ccccc34)c2=O)cc1,0,nt,nt,-9,nt,nt,nt,nt,
O=C(NCC1CCN(Cc2cccc(Cl)c2)CC1)C1CCCN(c2ncnc3c2nc2n3CCCCC2)C1 (centres undefined),1,nt,nt,5,nt,0,-6,100,
CCn1ccnc1CNC(=O)c1ccc(OC2CCN(C(=O)COC)CC2)cc1,0,nt,nt,-4,nt,0,3,97,
N/C(=N\OC(=O)C1CCCCC1)c1ccncc1,-2,0,-0.2,-2,2,1,nt,nt,
CCOC(=O)c1cnc2c(C#N)c(C)nn2c1C,6,0,-1.2,2,3,47*,-4,100,
CCC(C(=O)NCC1CCCO1)N(Cc1ccc(F)cc1)C(=O)CNS(=O)(=O)c1ccccc1 (centres undefined),-1,nt,nt,2,nt,78*,-3,106,
COP(=O)(CC(=O)OC(C)(C)C)C(CC(C)C)NC(=O)OCc1ccccc1 (centres undefined),4,nt,nt,4,nt,nt,nt,nt,
O=C(Nc1ccc2c(c1)OCO2)Nc1ccc(Cl)cc1Cl,7,0,-0.52,9,48,92*,-5,94,
COc1cc([N+](=O)[O-])cc2sc(NC(C)=O)nc12,-7,nt,-0.05,-1,nt,66*,0,95,
